Source: ChEMBL document CHEMBL1153242, “Novel spiropiperidine-based stearoyl-CoA desaturase-1 inhibitors: Identification of 1'-{6-[5-(pyridin-3-ylmethyl)-1,3,4-oxadiazol-2-yl]pyridazin-3-yl}-5-(trifluoromethyl)-3,4-dihydrospiro[chromene-2,4'-piperidine]” (Bioorg Med Chem Lett, 2010)
pIC50: −log10 of the molar value.

Tests used:
[1] = Cmax in C57BL/6J mouse at 20 mg/kg, po; assay type: ADME, organism-based; set-up: dose 20 mg/kg, route oral; conditions: in vivo
Method in brief: (§1)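 Oral dose of 20 mg/kg in PG/Tween (4/1), given by intubation tube to C57BL/6J mice (n = 3). Plasma sampled up to 8 h after dosing and compound levels measured by LC/MS. Values are arithmetic means of at least two experiments.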

[2] = test system: Mus musculus; assay: In vivo inhibition of SCD1 in non-fat diet-induced oral dosed C57BL/6J mouse liver assessed as conversion of ratio of [14C]oleate to [14C]stearate after 2 to 3 hrs; assay type: functional; conditions: read-out: ID50 (the source's name)
Method in brief: (§2)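 C57BL/6J mice on a non-fat diet (n = 2) dosed with inhibitor 2 h or 6 h before [14C]stearate. Mice killed 1 h after the [14C]stearate injection and livers removed. ID50 in mg/kg is the arithmetic mean of at least two experiments.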

[3] = target: T1, Stearoyl-CoA desaturase (Homo sapiens, UniProt O00767); assay: Inhibition of human SCD1 expressed in human 293A cells assessed as conversion of [14C]stearate to [14C]oleate; assay type: cell-based
T1 sequence (O00767 whole entry): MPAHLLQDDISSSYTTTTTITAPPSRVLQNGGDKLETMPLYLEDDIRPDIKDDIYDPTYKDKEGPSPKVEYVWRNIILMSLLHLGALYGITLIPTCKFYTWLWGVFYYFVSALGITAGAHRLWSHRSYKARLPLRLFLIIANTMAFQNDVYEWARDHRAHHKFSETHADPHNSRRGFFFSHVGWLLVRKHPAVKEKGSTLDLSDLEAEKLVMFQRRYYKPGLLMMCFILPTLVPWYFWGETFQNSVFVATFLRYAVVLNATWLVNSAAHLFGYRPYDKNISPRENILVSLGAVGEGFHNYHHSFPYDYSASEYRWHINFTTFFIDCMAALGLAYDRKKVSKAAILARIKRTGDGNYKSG

[4] = Tmax in C57BL/6J mouse at 20 mg/kg, po; assay type: ADME, organism-based; set-up: dose 20 mg/kg, route oral; conditions: in vivo; method in brief: as §1
[5] = test system: Mus musculus; assay: Reduction of desaturation index, ratio of C18:1 N9(cis)oleate to C18:0 streate in serum of low fat diet fed po dosed C57BL/6J mouse administered as single dose for 7 days measured after seventh dose; assay type: functional; set-up: scale not given: the % may be the effect or the level left; conditions: in the assay text read “non-fat diet” for “low fat diet”
Method in brief: (§3)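 C57BL/6J mice (n = 4) on a non-fat diet received oral doses once daily for 7 days, up to 3 mg/kg. The plasma desaturation index (C18:1/C18:0 ratio) served as the biomarker. Skin and eyes were inspected for abnormalities.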

[6] = species on record: Mus musculus; assay: Toxicity in C57BL/6J mouse assessed as occurance of abnormilities in eyes; assay type: organism-based; conditions: in vivo; method in brief: as §3
[7] = target: Stearoyl-CoA desaturase (Homo sapiens) (UniProt O00767); assay: Inhibition of SCD1 in human 293A cells S9 microsomal fraction assessed as conversion of [14C]stearate to [14C]oleate after 60 mins
[8] = test system: Mus musculus; assay: (§4) Oral bioavailability in C57BL/6J mouse at 20 mg/kg; assay type: ADME, organism-based; conditions: in vivo
[9] = AUC (0 to8 hrs) in C57BL/6J mouse at 20 mg/kg, po; assay type: ADME, organism-based; set-up: time < 8 hr, dose 20 mg/kg, route oral; conditions: plasma; method in brief: as §1
[10] = species on record: Mus musculus; assay: Toxicity in C57BL/6J mouse assessed as occurance of abnormilities in skin; assay type: organism-based; conditions: in vivo; method in brief: as §3
[11] = target: Stearoyl-CoA desaturase 1 (Mus musculus) (UniProt P13516); assay: Inhibition of SCD1 in mouse liver assessed as conversion of [14C]stearate to [14C]oleate after 60 mins in S9 microsomal fraction
[12] = test system: Mus musculus; assay: In vivo inhibition of SCD1 in non-fat diet-induced oral dosed C57BL/6J mouse liver assessed as conversion of ratio of [14C]oleate to [14C]stearate after 6 to 7 hrs; assay type: functional; conditions: read-out: ID50 (the source's name); method in brief: as §2
[13] = Half life in C57BL/6J mouse at 20 mg/kg, po; assay type: ADME, organism-based; set-up: dose 20 mg/kg, route oral; conditions: in vivo; method in brief: as §1
[14] = target: T1, Stearoyl-CoA desaturase; assay: Inhibition of SCD1 in human 293A cell microsomal fraction assessed as conversion of [14C]stearate to [14C]oleate after 60 mins at 0.4 uM
[15] = test system: Mus musculus; assay: In vivo inhibition of SCD1 in db/db mouse liver assessed as conversion of [14C]stearate to [14C]oleate administered through oral gavage; assay type: functional; conditions: read-out: ID50 (the source's name)
[16] = Volume of distribution in C57BL/6J mouse at 5 mg/kg, iv; assay type: ADME, organism-based; set-up: dose 5 mg/kg, route intravenous; conditions: in vivo
Method in brief: (§5)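 Single iv dose of 5 mg/kg in DMA/Tween80/saline (10/10/80), injected into the tail vein of C57BL/6J mice (n = 2). Plasma collected up to 8 h after dosing and compound measured by LC/MS. Values are arithmetic means of at least two experiments.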

[17] = as §4; assay type: ADME, organism-based; conditions: C57BL/6J, in vivo
[18] = Clearance in C57BL/6J mouse at 5 mg/kg, iv; assay type: ADME, organism-based; set-up: dose 5 mg/kg, route intravenous; conditions: in vivo; method in brief: as §5

| SMILES | pIC50 [3] | pIC50 [7] | pIC50 [11] | ED50 [15] [mg/kg] | also measured |
| --- | --- | --- | --- | --- | --- |
| FC(F)(F)c1cccc2c1CCC1(CCN(c3ccc(-c4nnc(Cc5cccnc5)o4)nn3)CC1)O2 | 9.10 | 10.52 | 10.22 | – | Cmax [1]: 2600 ng/mL; ED50 [2]: 0.5 mg/kg; Tmax [4]: 1 h; Activity [5]: 75%; Activity [6]: Non-toxic; F [8]: Not Active; AUC(0-t) at 8 h [9]: 7800 ng·h/mL; Activity [10]: Non-toxic; ED50 [12]: 0.8 mg/kg; half-life [13]: 1.4 h |
| FC(F)(F)c1cccc2c1CCC1(CCN(c3ccc(-c4nnc(CCc5cccnc5)o4)nn3)CC1)O2 | 7.46 | 8.70 | 7.80 | – | – |
| O=C(NCC(O)c1ccccc1)c1ccc(N2CCC3(CC2)Cc2ccccc2CO3)nn1 (stereo not drawn) | – | – | 7.12 | – | pIC50 [14]: < 6.40 |
| O=C(NCC(O)c1ccccc1)c1ccc(N2CCC3(CC2)CC(O)c2c(F)cccc2O3)nn1 (stereo not drawn) | – | – | – | 7 | – |
| Cn1nc(Cc2cccnc2)nc1-c1ccc(N2CCC3(CCc4c(cccc4C(F)(F)F)O3)CC2)nn1 | 7.42 | 8.40 | 7.19 | – | – |
| O=C(NCC(O)c1ccccc1)c1ccc(N2CCC3(CC2)Oc2ccccc2CC3=O)nn1 (stereo not drawn) | – | < 5.00 | – | – | – |
| FC(F)(F)c1cccc2c1CCC1(CCN(c3ccc(-c4nnc(Cc5cccnc5)[nH]4)nn3)CC1)O2 | 8.40 | 9.89 | 9.00 | – | – |
| O=C(NCC(O)c1ccccc1)c1ccc(N2CCC3(CC2)Oc2ccccc2CC3O)nn1 (stereo not drawn) | 6.25 | 6.52 | 7.31 | – | – |
| O=C(NCC(O)c1cccnc1)c1ccc(N2CCC3(CCc4c(F)ccc(F)c4O3)CC2)nn1 (stereo not drawn) | – | – | – | 5 | – |
| O=C(NCC(O)c1ccccc1)c1ccc(N2CCC3(CC2)CC(O)c2ccccc2O3)nn1 (stereo not drawn) | – | – | – | 15 | – |
| O=C(NCC(O)c1cccnc1)c1ccc(N2CCC3(CCc4c(F)cccc4O3)CC2)nn1 (stereo not drawn) | 8.15 | 7.92 | 8.22 | 2 | – |
| O=C(NCC(O)c1cccnc1)c1ccc(N2CCC3(CCc4c(Cl)cccc4O3)CC2)nn1 (stereo not drawn) | – | – | – | 3 | – |
| Cc1cccc2c1CCC1(CCN(c3ccc(C(=O)NCC(O)c4cccnc4)nn3)CC1)O2 (stereo not drawn) | – | – | – | 4 | – |
| O=C(NCC(O)c1ccccc1)c1ccc(N2CCC3(CC2)Cc2ccccc2C3=O)nn1 (stereo not drawn) | – | 5.70 | – | – | – |
| O=C(NCC(O)c1ccccc1)c1ccc(N2CCC3(CC2)CC(O)c2cc(F)ccc2O3)nn1 (stereo not drawn) | – | < 6.00 | – | – | – |
| COc1cccc2c1C(O)CC1(CCN(c3ccc(C(=O)NCC(O)c4ccccc4)nn3)CC1)O2 (stereo not drawn) | – | < 6.00 | – | – | – |
| O=C(NCC(O)c1ccccc1)c1ccc(N2CCC3(CC2)CC(O)c2ccc(F)cc2O3)nn1 (stereo not drawn) | – | – | – | 20 | – |
| O=C(NCC(O)c1ccccc1)c1ccc(N2CCC3(C=Cc4ccccc4O3)CC2)nn1 (stereo not drawn) | – | 6.10 | 7.21 | – | – |
| O=C(NCC(O)c1ccccc1)c1ccc(N2CCC3(CC2)Oc2ccccc2C3=O)nn1 (stereo not drawn) | – | – | < 5.00 | – | – |
| O=C(NCC(O)c1cccnc1)c1ccc(N2CCC3(CCc4c(cccc4C(F)(F)F)O3)CC2)nn1 (stereo not drawn) | – | – | – | 0.8 | Cmax [1]: 3500 ng/mL; ED50 [2]: 0.9 mg/kg; Vd [16]: 1 L/kg; Tmax [4]: 1 h; bioavailability [17]: 67%; AUC(0-t) at 8 h [9]: 13000 ng·h/mL; clearance [18]: 17 mL/min/kg; ED50 [12]: 2.5 mg/kg; half-life [13]: 2 h |
| FC(F)(F)c1cccc2c1CCC1(CCN(c3ccc(-c4nnc(-c5cccnc5)o4)nn3)CC1)O2 | – | – | < 5.00 | – | – |
| O=C(NCC(O)c1ccccc1)c1ccc(N2CCC3(CC2)CC(=O)c2ccccc2O3)nn1 (stereo not drawn) | 6.16 | 6.60 | 7.30 | – | – |
